Data published in paper PMC4516694 (Bioorganic & medicinal chemistry, 2015).
Blank lines part the entries; values can stand above or below the compound they belong to.

How the values were obtained:
[1] = biological target: T1, transfected human CRF1 receptors in HEK293T cells (Homo sapiens, UniProt P34998); test: In vitro competition binding assay at 23 °C vs. [125I]-Tyr0-sauvagine; settings: for Ki: Ki (nM) ± SEM, vs. [125I]-Tyr0-sauvagine, HEK293T cell membranes
T1 sequence (P34998 24-415): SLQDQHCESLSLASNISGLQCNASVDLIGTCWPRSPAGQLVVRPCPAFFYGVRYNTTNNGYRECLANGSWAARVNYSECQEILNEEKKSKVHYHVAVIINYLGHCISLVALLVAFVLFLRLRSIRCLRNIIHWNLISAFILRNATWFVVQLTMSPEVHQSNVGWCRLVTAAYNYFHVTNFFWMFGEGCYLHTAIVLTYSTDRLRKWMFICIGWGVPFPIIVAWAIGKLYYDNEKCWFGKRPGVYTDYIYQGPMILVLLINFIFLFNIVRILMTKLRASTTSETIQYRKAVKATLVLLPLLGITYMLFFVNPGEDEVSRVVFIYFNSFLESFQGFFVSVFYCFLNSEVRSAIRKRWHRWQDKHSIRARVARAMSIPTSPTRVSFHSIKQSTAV
In short: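 Human CRF1 plasmid transiently lipofected into HEK293T (DMEM, 10% FBS, grown to 75% confluency); cells harvested 48 h post-transfection; membranes homogenized in pH 7.2 HEPES/MgCl2/EGTA/BSA/aprotinin buffer. ~80 pM [125I]sauvagine plus test compound (10−13–10−5 M final), 2 h, 23 °C; filtered over polyethyleneamine-soaked filters and cold-washed. Triplicates; Ki by one-site competition fit (Kd 0.5 nM); ratios from Ki values.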

CRF1 receptor [2] = settings: read-out: Ki, previously reported value; cited from earlier work
CRF1 receptor [3] = test: Non-human primate microPET imaging; format: in vivo, male cynomolgus monkey; settings: anesthetized cynomolgus monkey
In short: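 Male cynomolgus monkey on a Siemens MicroPET Focus 220. A Co-57 point-source transmission scan was used for attenuation correction. F-18 radiotracer given by saphenous vein injection, then dynamic imaging for 120 min.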

Rat microPET imaging = format: in vivo, male Sprague-Dawley rat; settings: anesthetized rat
In short: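 One male Sprague-Dawley rat on an Inveon microPET/CT: isoflurane induction at 3–4%, maintained at 1–1.5% by nose cone. Prone, warmed with circulating air; Co-57 transmission scan for attenuation correction. F-18 radiotracer given by tail vein injection, then dynamic imaging for 60 min.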

- Ki ([1]; 23 °C): 0.47 ± 0.08 nM
SMILES: CCCN(CCC)c1cc(C)nc2c(-c3ccc(Cl)cc3Cl)c(C)nn12 [Compound 21, 3-(2,4-dichlorophenyl)-2,5-dimethyl-N,N-dipropylpyrazolo[1,5-a]pyrimidin-7-amine]

- Ki ([1]; 23 °C): 0.46 ± 0.06 nM
SMILES: CCCCN(CC)c1cc(C)nc2c(-c3ccc(Cl)cc3Cl)c(C)nn12 [Compound 22, N-butyl-3-(2,4-dichlorophenyl)-N-ethyl-2,5-dimethylpyrazolo[1,5-a]pyrimidin-7-amine]
- Ki (CRF1 receptor [2]): 0.9 ± 0.1 nM

- decrease in affinity relative to compounds 27, 28, 29 and 30 ([1]; 23 °C): ≥ 10 fold
- Ki ([1]; 23 °C): 12.4 ± 1.06 nM
- fold loss of affinity relative to 29 ([1]; ratio of Ki values, Table 1): ~ 26 fold
- fold loss of affinity upon changing 28 to 26 ([1]; ratio of Ki values, Table 1): ~12 fold
- fold lower binding affinity than 27 or 28 ([1]; ratio of Ki values, Table 1): 10 – 12 fold
SMILES: Cc1cc(N(C)CCOCCF)n2nc(C)c(-c3ccc(Cl)cc3Cl)c2n1 [Compound 26, 3-(2,4-dichlorophenyl)-N-(2-(2-fluoroethoxy)ethyl)-N,2,5-trimethylpyrazolo[1,5-a]pyrimidin-7-amine]

- Ki ([1]; 23 °C): 1.17 ± 0.07 nM
- fold loss of affinity relative to 29 ([1]; ratio of Ki values, Table 1): ~ 2.5 fold
SMILES: CCN(CCOCCF)c1cc(C)nc2c(-c3ccc(Cl)cc3Cl)c(C)nn12 [Compound 27, 3-(2,4-dichlorophenyl)-N-ethyl-N-(2-(2-fluoroethoxy)ethyl)-2,5-dimethylpyrazolo[1,5-a]pyrimidin-7-amine]

- Ki ([1]; 23 °C): 1.07 ± 0.21 nM
- fold loss of affinity relative to 29 ([1]; ratio of Ki values, Table 1): ~ 2.3 fold
SMILES: Cc1cc(N(C)CCCCF)n2nc(C)c(-c3ccc(Cl)cc3Cl)c2n1 [Compound 28, 3-(2,4-dichlorophenyl)-N-(4-fluorobutyl)-N,2,5-trimethylpyrazolo[1,5-a]pyrimidin-7-amine]

- Ki ([1]; 23 °C): 0.47 ± 0.1 nM
SMILES: CCN(CCCCF)c1cc(C)nc2c(-c3ccc(Cl)cc3Cl)c(C)nn12 [Compound 29, 3-(2,4-dichlorophenyl)-N-ethyl-N-(4-fluorobutyl)-2,5-dimethylpyrazolo[1,5-a]pyrimidin-7-amine]

- Ki ([1]; 23 °C): 0.59 ± 0.04 nM
SMILES: Cc1cc(N(CCF)CCCCF)n2nc(C)c(-c3ccc(Cl)cc3Cl)c2n1 [Compound 30, 3-(2,4-dichlorophenyl)-N-(4-fluorobutyl)-N-(2-fluoroethyl)-2,5-dimethylpyrazolo[1,5-a]pyrimidin-7-amine]

- radioactivity uptake in the skull and sphenoid region / defluorination (CRF1 receptor [3]; microPET TACs): rapid uptake and then a steady washout
SMILES: Cc1cc(N(C)CCOCC[18F])n2nc(C)c(-c3ccc(Cl)cc3Cl)c2n1 [[^18F]26, 3-(2,4-dichlorophenyl)-N-(2-(2-[^18F]fluoroethoxy)ethyl)-N,2,5-trimethylpyrazolo[1,5-a]pyrimidin-7-amine]
- brain uptake and washout compared with the other radiotracers (CRF1 receptor [3]; microPET TACs): entered the brain more rapidly and washed out more rapidly

- radioactivity uptake in the skull and sphenoid region / defluorination (CRF1 receptor [3]; microPET TACs): rapid uptake and then a steady washout
- specific binding in brain (high vs low CRF1 receptor density regions) (CRF1 receptor [3]; microPET TACs): little or no specific binding
- time of peak brain uptake (CRF1 receptor [3]; microPET TACs): 5 to 15 min
SMILES: CCN(CCOCC[18F])c1cc(C)nc2c(-c3ccc(Cl)cc3Cl)c(C)nn12 [[^18F]27, 3-(2,4-dichlorophenyl)-N-ethyl-N-(2-(2-[^18F]fluoroethoxy)ethyl)-2,5-dimethylpyrazolo[1,5-a]pyrimidin-7-amine]

- brain penetrance (CRF1 receptor [3]; microPET): brain penetrance was achieved
- specific binding in brain (high vs low CRF1 receptor density regions) (CRF1 receptor [3]; microPET TACs): little or no specific binding
- liver uptake (SUV) (Rat microPET imaging; at 3 min, tail vein injection): 5.4 SUV
- brain uptake (SUV) (Rat microPET imaging; at 5 min, tail vein injection): 2 SUV
- brain penetrance (Rat microPET imaging; microPET): brain penetrance was achieved
- stability to defluorination (bone visualization) (Rat microPET imaging; microPET): stable to defluorination
SMILES: Cc1cc(N(C)CCCC[18F])n2nc(C)c(-c3ccc(Cl)cc3Cl)c2n1 [[^18F]28, 3-(2,4-dichlorophenyl)-N-(4-[^18F]fluorobutyl)-N,2,5-trimethylpyrazolo[1,5-a]pyrimidin-7-amine]
- radioactivity uptake in the skull and sphenoid region / defluorination (CRF1 receptor [3]; microPET TACs): high radioactivity uptake in the skull, and sphenoid bone and/or sphenoid sinus, suggests defluorination

- brain uptake and washout compared with the other radiotracers (CRF1 receptor [3]; microPET TACs): very similar to that of [^18F]28
SMILES: [2H]C([2H])([18F])C([2H])([2H])C([2H])([2H])C([2H])([2H])N(C)c1cc(C)nc2c(-c3ccc(Cl)cc3Cl)c(C)nn12 [[^18F]28-d8, 3-(2,4-dichlorophenyl)-N-(4-[^18F]fluorobutyl-1,1,2,2,3,3,4,4-d8)-N,2,5-trimethylpyrazolo[1,5-a]pyrimidin-7-amine]
- radioactivity uptake in the skull and sphenoid region / defluorination (CRF1 receptor [3]; microPET TACs): reduced somewhat relative to [^18F]28 but defluorination was not completely prevented

- fold stronger binding affinity relative to [18F]28 [1]: ~ 2 fold
- brain uptake and washout compared with the other radiotracers (CRF1 receptor [3]; microPET TACs): the overall amount of uptake was less
SMILES: CCN(CCCC[18F])c1cc(C)nc2c(-c3ccc(Cl)cc3Cl)c(C)nn12 [[^18F]29, 3-(2,4-dichlorophenyl)-N-ethyl-N-(4-[^18F]fluorobutyl)-2,5-dimethylpyrazolo[1,5-a]pyrimidin-7-amine]
- radioactivity uptake in the skull and sphenoid region / defluorination (CRF1 receptor [3]; microPET TACs): less than that of [^18F]28 and [^18F]28-d8
